TAAR1 agonist = human TAAR1 agonists, primary screen, Fluo-8 calcium fluorescence, CHO RD-HGA16 cells. vehicle wells 0%, saturating PEA agonist 100%. activation, % at 3 µM. 360,000 compounds, 0.99% hits;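 active means activation above the mean activation of all test compounds in the run plus 3 SD, cut at about 38% in these data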
Target sequence (Q96RJ0 whole entry, looked up): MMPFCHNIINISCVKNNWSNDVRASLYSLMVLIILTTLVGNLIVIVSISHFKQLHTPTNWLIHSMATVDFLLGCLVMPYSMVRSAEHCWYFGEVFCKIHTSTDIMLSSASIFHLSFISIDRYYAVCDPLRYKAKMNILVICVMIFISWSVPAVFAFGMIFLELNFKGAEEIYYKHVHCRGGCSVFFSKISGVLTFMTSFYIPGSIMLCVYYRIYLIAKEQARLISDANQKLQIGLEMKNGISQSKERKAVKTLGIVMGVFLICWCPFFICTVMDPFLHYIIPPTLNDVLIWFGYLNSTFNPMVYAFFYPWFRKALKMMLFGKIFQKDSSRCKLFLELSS
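Test system: RD-HGA16 (CHO) cells co-expressing Gα16 and hTAAR1 | Doses: Single dose, 3 µM | Schedule: 17-24 h seeding, 75 min 37 °C dye, 30 min RT | Evaluation: % activation from peak over basal fluorescence ratio, DMSO-to-PEA scaled | Technique: Kinetic Fluo-8 calcium fluorescence | Benchmarks: Low control DMSO, high control PEA (EC100)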
CHO parental Ca = ATP-evoked calcium signal inhibitors, parental CHO, primary screen, counter-screen for OX1R antagonist project, cell-based, fluorescence, Fluo-8 calcium dye; parental CHO-K1, ATP-induced calcium, Fluo-8 fluorescence; inhibition, % at 5.6 µM; 330,000 compounds, 0.63% hits;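 active means inhibition above that plate's mean sample inhibition plus 3 SD, cut at about 26% in these data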;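 further: 0% = ATP-challenged DMSO wells and 100% = DMSO wells without ATP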
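Test system: parental CHO cells; detection: calcium-sensitive Fluo-8 fluorescence; evaluation: percent inhibition of calcium signal; also added: ATP as calcium-mobilizing challenge; repeats: one well per compound; control set: ATP-challenged DMSO wells low, unchallenged DMSO wells high; compound: single nominal dose of 5.6 µM per compound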
OX1R antag-1 = OX1R (HCRTR1) antagonists, primary screen, fluorescence, CHO/OX1R cells, Fluo-8 calcium, orexin A. inhibition, % at 5 µM. Fluo-8 calcium fluorescence. Orexin/Hypocretin receptor type 1 (Homo sapiens), O43613. 330,000 compounds, 0.43% hits. AID 434989, 2010;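 active means inhibition above its plate's threshold, mean inhibition of all tested compounds on the plate plus 3 SD, cut at about 37% in these data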;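 further: 0% = orexin A challenge wells and 100% = SB-334867-A antagonist wells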
TAAR1 antagonist = human TAAR1 antagonists, primary screen, Fluo-8 calcium fluorescence, CHO RD-HGA16 cells. Trace amine-associated receptor 1 (Homo sapiens), Q96RJ0. antagonist. inhibition, % at 3 µM. 360,000 compounds, 1.5% hits;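 active means inhibition above a per-plate cutoff, the mean inhibition of test compounds on that plate plus 3 SD, cut at about 49% in these data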;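 further: 0% = DMSO plus EC80 beta-PEA response and 100% = DMSO alone without agonist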
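test system = CHO RD-HGA16 cells bearing hTAAR1 | replication = singlicate | controls = DMSO-only wells and EC80 β-PEA-stimulated wells | reagent = EC80 β-phenethylamine stimulus | read-out basis = percent inhibition of PEA-evoked calcium signal, max/basal emission ratio | schedule = seeding 17-24 h prior, 75-min 37 °C, 30-min RT dye loading | signal = kinetic Fluo-8 calcium fluorescence measurement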
GPR7 antag = GPR7 receptor antagonists, primary screen, cell-based, fluorescence, single concentration | Neuropeptides B/W receptor type 1 (Homo sapiens), P48145 | GPR7-expressing cells, fluorescence antagonist assay | inhibition, % at 4.4 µM | 290,000 compounds, 1.1% hits | AID 1861, 2009; in the data active means inhibition above about 16%, passing the limit was not always enough;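 further: cells stimulated with the agonist NPW; 0% = agonist with vehicle and 100% = vehicle without agonist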
Target sequence (P48145 whole entry, looked up): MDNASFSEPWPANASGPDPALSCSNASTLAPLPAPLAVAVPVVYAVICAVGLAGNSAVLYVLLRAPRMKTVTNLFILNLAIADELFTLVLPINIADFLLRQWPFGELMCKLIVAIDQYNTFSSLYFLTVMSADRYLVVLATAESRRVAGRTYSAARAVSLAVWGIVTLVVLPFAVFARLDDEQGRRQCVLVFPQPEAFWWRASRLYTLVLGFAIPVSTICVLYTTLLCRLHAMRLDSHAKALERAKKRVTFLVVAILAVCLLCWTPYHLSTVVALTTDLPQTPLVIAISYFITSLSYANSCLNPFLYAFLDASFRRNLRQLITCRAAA
OX1R antag-2 = antagonists of human orexin 1 receptor (OX1R); OX1R-expressing cells, FRET antagonist read-out; Orexin/Hypocretin receptor type 1 (Homo sapiens), O43613; inhibition, % at 6.6 µM; AID 485270, 2010; 330,000 compounds, 1.8% hits; in the data active means inhibition mostly above about 38%, no sharp cut-off; inactive means mostly below about 40%;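 further: 0% = agonist challenge alone and 100% = reference antagonist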
TAAR1 ag confirm = human TAAR1 agonists, retest of hits, confirmation, Fluo-8 calcium fluorescence, CHO RD-HGA16 cells. 2,400 compounds, 82% hits. shares compounds with TAAR1 agonist. activation, % at 3 µM. scaled: DMSO 0%, maximal phenethylamine 100%;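 active means activation above a cutoff set at the run's mean compound activation plus 3 SD, cut at about 39% in these data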
Ga16 nonsel ag = nonselective calcium mobilization agonists, CHO-Ga16 cells, counter-screen for hTAAR1 agonist project, cell-based, fluorescence, CHO-Ga16 parental line. shares compounds with TAAR1 agonist. Fluo-8 calcium fluorescence; normalized to maximal ATP response, DMSO zero. activation, % at 3 µM. 2,400 compounds, 50% hits;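 active means activation above the run cutoff, the mean activation over all tested wells plus 3 SD, cut at about 12% in these data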;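 further: 0% = DMSO wells and 100% = maximal ATP response on the peak over basal ratio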
TAAR1 desens = TAAR1 desensitization by agonist hits, confirmation, counter-screen for TAAR1 agonist project, cell-based, fluorescence, tachyphylaxis. shares compounds with TAAR1 agonist. inhibition, % at 3 µM. 2,400 compounds, 46% hits. CHO RD-HGA16 hTAAR1, Fluo-8 calcium, beta-PEA response inhibition;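 active means inhibition above the run cutoff, the mean inhibition of all test compounds plus 3 SD, cut at about 49% in these data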;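 further: beta-PEA stimulus applied at its EC80; loss of beta-PEA calcium signal after compound pretreatment read as receptor desensitization; 0% = DMSO with beta-PEA at EC80 and 100% = DMSO alone without agonist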
Ga16 nonsel ant = inhibition of ATP-evoked calcium response in CHO-Ga16 cells, counter-screen for TAAR1 agonist project, cell-based, fluorescence | shares compounds with TAAR1 agonist | CHO-Ga16 ATP-induced calcium, Fluo-8 fluorescence | inhibition, % at 3 µM | 2,400 compounds, 39% hits | AID 651952, 2012;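 active means inhibition above the plate's mean compound inhibition plus 3 SD, computed per plate, cut at about 22% in these data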;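 further: 0% = EC80 ATP with DMSO and 100% = DMSO wells without ATP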
Active calls of the source: *; / = no result given. A selection: hits, their analogues and other compounds. The true share with any hit is near 4.6%.

SMILES	TAAR1 agonist	CHO parental Ca	OX1R antag-1	TAAR1 antagonist	GPR7 antag	OX1R antag-2	TAAR1 ag confirm	Ga16 nonsel ag	TAAR1 desens	Ga16 nonsel ant
Cc1nc(Nc2ccc(C(=O)O)cc2)sc1-c1ccccc1	62*	2	13	31	18	-8	71*	63*	61*	44*
CCCCOc1cc(NCc2ccccc2)c2ncn(C(C)C)c2c1	66*	-50	-91	50*	/	24	29	24*	25	24*
O=c1ccc2[n+]([O-])c3ccc(O)cc3oc-2c1	58*	/	/	8	-6	/	32	42*	26	42*
COc1ccc(C(=O)C[n+]2cccc3cc(OC)ccc32)cc1	1	3	-7	18	-3	14	/	/	/	/
COc1cccc(CNC(=O)CCn2c(=O)c3cccn3c3cccnc32)c1	1	-11	-9	-7	-10	9	/	/	/	/
CC(=O)Nc1cccc(NC(=O)CSc2ccc(-c3ccccn3)nn2)c1	1	-30	-10	-4	-14	19	/	/	/	/
O=C(NCc1ccco1)c1sc(=S)n2c1[nH]c(=O)c1ccccc12	75*	-6	8	36	7	50*	38*	23*	15	17
CN(C)c1ccc(C(=O)OCC(=O)Nc2ccc(N3CCOCC3)cc2)cc1	51*	-4	3	-6	-13	6	2	10	8	1
C[C@H](CO)N1C[C@H](C)[C@@H](CN(C)C(=O)c2ccncc2)OCc2cnnn2CCCC1=O	3	/	/	-6	/	/	/	/	/	/
CCCS(=O)(=O)NC(=O)C1(C)CCCN(C(=O)c2cc(F)cc(F)c2)C1 (stereo not given)	2	/	/	-4	/	/	/	/	/	/
COc1cc([N+](=O)[O-])ccc1NC(=O)Nc1ccc2c(c1)OCCO2	10	8	-17	10	-1	13	/	/	/	/
CCc1cnc(Nc2nc(C(N)Cc3ccc(Cl)cc3)cs2)nc1 (stereo not given)	51*	/	/	29	/	/	70*	32*	41	28*
COCc1[nH]nc2c1C(c1ccc(OC)c(OC)c1)C(C#N)=C(N)O2 (stereo not given)	8	4	-8	-3	-9	25	/	/	/	/
COc1ccc(NC(=O)Nc2nnc(CC(=O)NCc3ccccc3)s2)cc1	44*	2	-12	22	0	16	54*	5	32	14
COc1ccc(CNC(=O)C2CCN(S(=O)(=O)c3ccc(Br)s3)CC2)cc1	2	-4	-23	18	-12	4	/	/	/	/
CCOC(=O)[C@]12CCCC=C1N(Cc1ccc3c(c1)OCO3)C(=O)[C@H](CC(=O)NCCc1ccccc1OC)C2	74*	/	/	28	/	/	75*	-2	69*	10
Cc1cccn2c(CNCC3OCCc4ccccc43)c(C(=O)N3CCCCC3)nc12 (stereo not given)	69*	-22	-37	45	-21	7	74*	6	61*	19
Cc1ccc(-n2cc(CNCCc3cscn3)c(-c3ccc(F)cc3)n2)cc1	46*	-26	-17	-10	6	14	57*	6	13	7
Cc1cc(-c2ccc(S(=O)(=O)NCc3ccc(Cl)cc3)cc2)on1	0	/	/	-11	/	/	/	/	/	/
O=S(=O)(NCCc1ccccc1)c1ccc(F)cc1	73*	-20	-18	64*	-6	2	86*	-1	80*	10
COc1ccc(CC(N)c2csc(NC(=O)c3cc(C(C)(C)C)oc3C)n2)cc1 (stereo not given)	48*	/	/	28	/	/	30	30*	40	51*
COc1ccccc1CCn1cnc(Cc2ccccc2)c1C(C)C	54*	/	/	48	/	/	72*	6	59*	22*
Cc1cc(C)n(-c2nc3ccccc3nc2NCCc2ccccc2)n1	61*	-12	-10	-8	-12	8	36	1	3	3
Clc1ccc(CSc2ncnc3c2ncn3C2CCCCO2)cc1 (stereo not given)	64*	/	/	37	/	/	15	11	10	14
OC(c1ccccc1)c1nc(-c2cccs2)cs1 (stereo not given)	-1	/	/	0	/	/	/	/	/	/
SMILES	TAAR1 agonist	CHO parental Ca	OX1R antag-1	TAAR1 antagonist	GPR7 antag	OX1R antag-2	TAAR1 ag confirm	Ga16 nonsel ag	TAAR1 desens	Ga16 nonsel ant
COc1cc([N+](=O)[O-])ccc1NC(=O)CSc1nncn1-c1cccnc1	2	-3	-3	9	10	21	/	/	/	/
CCOC(=O)N[C@@H](Cc1cccnc1)C(=O)N1CCC[C@H]1C(=O)NCCc1ccccc1Cl	67*	/	/	61*	/	/	89*	5	86*	5
CCOC(=O)[C@]12CCCC=C1N(CCC1=CCCCC1)C(=O)[C@H](CC(=O)NCCc1ccccc1OC)C2	58*	/	/	38	/	/	75*	0	60*	9
Brc1ccc(C2C3=C(Nc4ncnn42)c2ccccc2OC3c2ccncc2)cc1 (stereo not given)	43*	-25	-29	19	-8	9	12	6	3	13
O=C(CSc1nc2ccc(NC(=O)CSc3nnnn3Cc3ccccc3)cc2s1)Nc1ccccc1	1	11	6	28	-8	22	/	/	/	/
O=C(CSc1nc2ccccc2c(=O)n1Cc1ccccc1)NCc1ccco1	75*	-3	-5	79*	-5	3	78*	47*	65*	38*
C(=NOCCc1ccccc1)c1cccnc1	/	/	/	/	/	/	/	0	/	6

Screens as filed in PubChem.
